Measurements as given in ChEMBL document CHEMBL2163238, “Design, synthesis, and biological evaluation of N-alkylated deoxynojirimycin (DNJ) derivatives for the treatment of dengue virus infection” (J Med Chem, 2012).
In brackets after ≈: the same amount, converted by molar mass. Activity calls are given as the source filed them. The rule behind the calls is not given here.

Key:
[1] = Cytotoxicity against MDBK cells assessed as cell viability by MTT assay; assay type: cell-based, Bos taurus; conditions: cattle
[2] = tested on: dengue virus type 2; test: Antiviral activity against 0.01 MOI DENV-2 NGC infected in BHK cells assessed as reduction in viral titer after 48 hrs; assay type: functional, organism-based
Method in brief: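 BHK cells infected with DENV-2 New Guinea C at MOI 0.01 for 1 h. Inoculum removed, then compounds at 0.1–100 μM for 48 h at 37 °C. Supernatants titrated on Vero monolayers as 10-fold dilutions under 0.5% methylcellulose for 3–5 days. Foci detected by 4G2 immunostaining or crystal violet plaques. EC50 from dose–response curves, mean of 3 independent experiments.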

[3] = Selectivity index, ratio of CC50 for BHK cells to EC50 for DENV-2 NGC infected in BHK cells
Method in brief: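 BHK cells infected with DENV-2 New Guinea C at MOI 0.01 for 1 h, then compounds at 0.1–100 μM for 48 h at 37 °C. Supernatant titrated on Vero cells under 0.5% methylcellulose, 3–5 days; foci by 4G2 immunostaining or crystal violet plaques. EC50 from yield curves; MTT CC50 in uninfected BHK; SI = CC50/EC50.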

[4] = Cytotoxicity against BHK cells assessed as cell viability by MTT assay; assay type: cell-based, Mesocricetus auratus; conditions: hamster
[5] = Antiviral activity against 1 MOI BVDV NADL infected in MDBK cells assessed as reduction in viral titer after 22 hrs; assay type: functional, cell-based, Bovine viral diarrhea virus 1-NADL; conditions: Bovine viral diarrhea virus isolates and strains, MDBK, 22 h
Method in brief: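 MDBK cells (2×10^5) infected 24 h after seeding with BVDV NADL at MOI 1, with 1 h adsorption at 37 °C. Washed, then compounds at 0.1–100 μM. Media harvested 22 h post-infection and plaque-titrated on MDBK under 1% methylcellulose for 3 days. Plaques counted directly or after neutral red staining. EC50 from dose–response curves, mean of 3 independent experiments.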

[6] = Selectivity index, ratio of CC50 for MDBK cells to EC50 for BVDV NADL infected in MDBK cells
Method in brief: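 MDBK cells infected with BVDV NADL at MOI 1, 1 h at 37 °C, washed, then compounds at 0.1–100 μM. Media harvested at 22 h, plaque-titrated on MDBK under 1% methylcellulose for 3 days, neutral red or direct count. EC50 from yield curves; MTT CC50 in uninfected MDBK; SI = CC50/EC50.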

[7] = biological target: T1, CYP1A2 (Homo sapiens, UniProt P05177); test: Inhibition of human CYP1A2 at 10 uM; assay type: ADME
T1 sequence (P05177 whole entry): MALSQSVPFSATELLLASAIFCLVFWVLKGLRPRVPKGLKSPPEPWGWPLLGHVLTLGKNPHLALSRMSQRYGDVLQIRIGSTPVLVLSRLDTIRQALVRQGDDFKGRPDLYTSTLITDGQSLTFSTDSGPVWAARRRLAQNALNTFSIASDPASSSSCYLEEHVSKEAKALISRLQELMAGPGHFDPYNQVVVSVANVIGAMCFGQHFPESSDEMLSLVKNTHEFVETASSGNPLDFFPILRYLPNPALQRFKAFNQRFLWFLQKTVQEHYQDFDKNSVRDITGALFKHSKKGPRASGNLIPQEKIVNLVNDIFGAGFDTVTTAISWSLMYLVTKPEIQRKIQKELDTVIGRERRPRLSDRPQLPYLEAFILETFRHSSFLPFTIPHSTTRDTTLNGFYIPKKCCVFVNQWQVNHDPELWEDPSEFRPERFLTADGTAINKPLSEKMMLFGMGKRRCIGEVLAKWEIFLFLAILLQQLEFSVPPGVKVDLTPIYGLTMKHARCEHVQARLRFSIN
Method in brief: (§1)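 Inhibition of CYP isoforms with compound at 10 μM, reported as % inhibition. CYP3A4 run with midazolam or testosterone as substrate.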

[8] = Plasma protein binding in mouse plasma; assay type: ADME, cell-free; conditions: read-out: PPB (converted)
Method in brief: (§2)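 Binding of compound to human, rat or mouse plasma protein, reported as % bound.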

[9] = Metabolic stability in human liver microsomes at 60 mins; assay type: ADME, Microsome; conditions: read-out: Stability
[10] = biological target: T2, CYP3A4 (Homo sapiens, UniProt P08684); test: Inhibition of human CYP3A4 using midazolam as substrate at 10 uM; assay type: ADME; conditions: probe midazolam; method in brief: as §1
[11] = biological target: CYP2C9 (Homo sapiens, UniProt P11712); test: Inhibition of human CYP2C9 at 10 uM; assay type: ADME
Method in brief: (§3)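 Inhibition of CYP isoforms by compounds tested at 10 μM, given as percent inhibition; contract in vitro ADME panel.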

[12] = biological target: CYP2D6 (Homo sapiens, UniProt P10635); test: Inhibition of human CYP2D6 at 10 uM; assay type: ADME; method in brief: as §3
[13] = Plasma protein binding in rat plasma; assay type: ADME, cell-free; conditions: read-out: PPB (converted); method in brief: as §2
[14] = Metabolic stability in rat liver microsomes at 60 mins; assay type: ADME, Microsome; conditions: read-out: Stability
[15] = Aqueous solubility in PBS at pH 4; assay type: physicochemical; conditions: buffer
[16] = Plasma protein binding in human plasma; assay type: ADME, cell-free; conditions: read-out: PPB (converted); method in brief: as §2
[17] = Cytotoxicity against human Huh7.5 cells assessed as cell viability by DRAQ5 and Sapphire 700 staining; conditions: huh-7
[18] = Metabolic stability in mouse liver microsomes at 60 mins; assay type: ADME, Microsome; conditions: read-out: Stability
[19] = Aqueous solubility in PBS at pH 7.4; assay type: physicochemical; conditions: buffer
[20] = biological target: CYP2C19 (Homo sapiens, UniProt P33261); test: Inhibition of human CYP2C19 at 10 uM; assay type: ADME; method in brief: as §1
[21] = tested on: Dengue virus; test: Antiviral activity against 0.01 MOI DENV infected in human Huh7.5 cells assessed as reduction in viral […] protein level at 0.1 to 100 uM after 2 days by Western blotting; assay type: functional, organism-based; conditions: Huh-7
[22] = biological target: T2, CYP3A4; test: (§4) Inhibition of human CYP3A4 using testosterone as substrate at 10 uM; assay type: ADME; conditions: probe testosterone; method in brief: as §1
[23] = biological target: Cytochrome P450 3A4 (Homo sapiens, UniProt P08684); test: as §4; assay type: ADME; conditions: 10 µM; method in brief: as §1
Sequence of Cytochrome P450 3A4 (P08684 whole entry): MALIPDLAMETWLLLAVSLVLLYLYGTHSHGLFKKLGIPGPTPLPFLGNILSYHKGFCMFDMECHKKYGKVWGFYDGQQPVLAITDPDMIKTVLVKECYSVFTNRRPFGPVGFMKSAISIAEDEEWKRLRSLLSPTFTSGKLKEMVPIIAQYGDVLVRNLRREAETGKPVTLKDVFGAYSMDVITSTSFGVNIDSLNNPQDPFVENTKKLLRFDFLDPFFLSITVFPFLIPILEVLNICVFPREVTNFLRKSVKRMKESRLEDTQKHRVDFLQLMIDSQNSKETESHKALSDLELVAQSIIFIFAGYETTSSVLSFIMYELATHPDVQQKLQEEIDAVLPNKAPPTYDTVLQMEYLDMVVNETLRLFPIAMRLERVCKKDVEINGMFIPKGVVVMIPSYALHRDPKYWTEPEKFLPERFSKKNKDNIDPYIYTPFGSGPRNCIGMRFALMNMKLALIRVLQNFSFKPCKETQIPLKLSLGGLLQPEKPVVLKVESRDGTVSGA

T2 sequence (P08684 whole entry): as above
Sequence of CYP2D6 (P10635 whole entry): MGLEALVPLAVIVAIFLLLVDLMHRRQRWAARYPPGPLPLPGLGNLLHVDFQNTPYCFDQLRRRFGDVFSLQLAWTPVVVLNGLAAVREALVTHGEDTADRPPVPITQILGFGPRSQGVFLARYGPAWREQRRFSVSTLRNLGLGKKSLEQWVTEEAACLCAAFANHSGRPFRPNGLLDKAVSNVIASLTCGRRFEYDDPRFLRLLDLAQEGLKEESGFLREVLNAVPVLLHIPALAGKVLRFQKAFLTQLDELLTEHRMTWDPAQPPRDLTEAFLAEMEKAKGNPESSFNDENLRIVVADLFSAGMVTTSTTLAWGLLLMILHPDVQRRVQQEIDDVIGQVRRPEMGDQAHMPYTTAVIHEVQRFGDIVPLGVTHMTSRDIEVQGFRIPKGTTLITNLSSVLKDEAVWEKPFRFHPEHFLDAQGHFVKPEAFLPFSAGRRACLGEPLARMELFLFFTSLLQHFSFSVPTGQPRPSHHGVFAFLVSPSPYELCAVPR
Sequence of CYP2C9 (P11712 whole entry, canonical isoform): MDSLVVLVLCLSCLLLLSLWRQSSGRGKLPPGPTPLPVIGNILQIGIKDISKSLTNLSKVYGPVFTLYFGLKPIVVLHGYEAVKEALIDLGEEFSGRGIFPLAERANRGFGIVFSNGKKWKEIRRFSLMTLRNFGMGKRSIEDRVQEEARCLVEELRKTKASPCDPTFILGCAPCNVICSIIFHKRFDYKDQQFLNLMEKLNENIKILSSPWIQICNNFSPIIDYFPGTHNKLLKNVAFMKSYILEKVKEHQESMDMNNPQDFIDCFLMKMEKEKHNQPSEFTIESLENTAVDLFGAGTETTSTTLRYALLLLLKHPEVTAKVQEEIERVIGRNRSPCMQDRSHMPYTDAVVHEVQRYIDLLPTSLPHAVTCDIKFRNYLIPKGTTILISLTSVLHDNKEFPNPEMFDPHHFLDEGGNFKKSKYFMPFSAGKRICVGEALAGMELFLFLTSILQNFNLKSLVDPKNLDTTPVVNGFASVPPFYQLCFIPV
Sequence of CYP2C19 (P33261 whole entry): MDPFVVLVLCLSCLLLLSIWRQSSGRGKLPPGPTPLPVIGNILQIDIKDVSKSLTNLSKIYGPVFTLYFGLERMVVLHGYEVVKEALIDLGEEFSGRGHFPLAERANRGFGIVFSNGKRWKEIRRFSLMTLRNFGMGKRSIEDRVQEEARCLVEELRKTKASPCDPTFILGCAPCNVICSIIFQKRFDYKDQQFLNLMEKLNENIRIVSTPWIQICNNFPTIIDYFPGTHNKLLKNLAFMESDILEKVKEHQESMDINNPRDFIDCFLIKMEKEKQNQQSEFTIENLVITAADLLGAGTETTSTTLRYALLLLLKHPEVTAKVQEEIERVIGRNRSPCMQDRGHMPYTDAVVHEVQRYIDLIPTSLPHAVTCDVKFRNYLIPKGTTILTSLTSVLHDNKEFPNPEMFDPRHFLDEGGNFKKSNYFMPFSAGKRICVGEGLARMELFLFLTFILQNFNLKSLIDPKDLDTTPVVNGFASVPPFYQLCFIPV

| SMILES | CC50 [1] | EC50 [2] | Ratio CC50/EC50 [3] | CC50 [4] | EC50 [5] | Ratio CC50/EC50 [6] | further results |
| --- | --- | --- | --- | --- | --- | --- | --- |
| OC[C@@H]1[C@@H](O)[C@H](O)[C@@H](O)CN1CCCCCCOc1ccccc1 | > 500 µM | 1.7 µM | >294 | > 500 µM | 0.9 µM | >556 |  |
| OC[C@@H]1[C@@H](O)[C@H](O)[C@@H](O)CN1CCCCCCOC1CCCC1 | > 500 µM | 1.4 µM | >357 | > 500 µM | 0.3 µM | >1667 |  |
| OC[C@@H]1[C@@H](O)[C@H](O)[C@@H](O)CN1CCCCCCOc1cccc(F)c1 | > 500 µM | 0.4 µM |  | > 500 µM | 0.5 µM |  | Activity [2]: Dose-dependent effect; inhibition at 10 µM [7]: 0.2%; fraction unbound [8]: 0.21; remaining at 1 h [9]: 87%; inhibition at 10 µM [10]: -2.3%; inhibition at 10 µM [11]: 6.2%; inhibition at 10 µM [12]: 10.3%; fraction unbound [13]: 0.29; remaining at 1 h [14]: […]; solubility [15]: 271 µM (≈ 96.9 µg/mL); fraction unbound [16]: 0.22; Activity [17]: Non-toxic; remaining at 1 h [18]: 104%; solubility [19]: 283 µM (≈ 101 µg/mL); inhibition at 10 µM [20]: 0.7%; Activity [21]: Active; inhibition at 10 µM [22]: -2.3% |
| CC1CCC(OCCCCCCN2C[C@H](O)[C@@H](O)[C@H](O)[C@H]2CO)CC1C (stereo partly specified) | > 500 µM | 0.4 µM | > 1250 | > 500 µM | 3.5 µM | >143 |  |
| OC[C@@H]1[C@@H](O)[C@H](O)[C@@H](O)CN1CC/C=C/CCOc1cc(F)ccc1F |  | 2.2 µM | >227 | > 500 µM | 0.9 µM | >556 |  |
| OC[C@@H]1[C@@H](O)[C@H](O)[C@@H](O)CN1CCCCCCOc1ccc(C(F)(F)F)cc1 | > 500 µM | 1.3 µM | 362 | 470 µM | 1.1 µM | >455 |  |
| OC[C@@H]1[C@@H](O)[C@H](O)[C@@H](O)CN1CCCCCCOc1cccc(C(F)(F)F)c1 | > 500 µM | 0.4 µM |  | 400 µM | 1.5 µM |  | inhibition at 10 µM [7]: 0.2%; fraction unbound [8]: 0.08; remaining at 1 h [9]: 94%; inhibition at 10 µM [10]: -18.5%; inhibition at 10 µM [11]: 37.6%; inhibition at 10 µM [12]: 3.4%; fraction unbound [13]: 0.1; remaining at 1 h [14]: 81%; solubility [15]: 281 µM (≈ 114 µg/mL); fraction unbound [16]: 0.07; remaining at 1 h [18]: 92%; solubility [19]: 278 µM (≈ 113 µg/mL); inhibition at 10 µM [20]: -2.5%; inhibition (INH) [23]: 3.2% |
| OC[C@@H]1[C@@H](O)[C@H](O)[C@@H](O)CN1CCC#CCCOc1cc(F)ccc1F | > 500 µM | 20 µM | >25 | > 500 µM | 47 µM | >11 |  |
| OC[C@@H]1[C@@H](O)[C@H](O)[C@@H](O)CN1CCCCCCOc1ccc(OC(F)(F)F)cc1 | > 500 µM | 0.6 µM | >833 | > 500 µM | 1.3 µM | >385 |  |
| CCC1CCC(OCCCCCCN2C[C@H](O)[C@@H](O)[C@H](O)[C@H]2CO)CC1 (stereo partly specified) | > 500 µM | 0.3 µM | 1583 | 475 µM | 0.4 µM | >1250 |  |
